Experimental data gathered from unrelated publications.
Compare with care: the assays were run in different laboratories.
LRRK2: Leucine-rich repeat serine/threonine-protein kinase 2 (LRRK2, Homo sapiens, UniProt Q5S007)
LRRK2 G2019S: Leucine-rich repeat serine/threonine-protein kinase 2 (LRRK2, Homo sapiens, UniProt Q5S007, G2019S)

| SMILES | target | observed | technique | concentration | remaining binding |
| --- | --- | --- | --- | --- | --- |
| c1cnn2ncc(-c3ccnc(N4CCC45COC5)n3)c2c1 | LRRK2 | binding | – | 1 µM | 35% |
| FC(F)(F)Oc1cccc(-c2cnc3ccc(-c4ccncc4)nn23)c1 | LRRK2 | cell-free assay | competition with immobilised ligand | 5 µM | 52% |
| O=C(N[C@H]1CCCCC/C=C\C2C[C@@]2(C(=O)O)NC(=O)[C@@H]2C[C@@H](Oc3ccncc3)CN2C1=O)OC1CCCC1 (some centres unmarked) | LRRK2 G2019S | binding | competition with immobilised ligand | 1 µM | 86% |
| O=C(NCCCN1CCOCC1)c1ccc(Nc2ncc(Cl)c(-c3ccc(Cl)s3)n2)cc1 | LRRK2 | binding | competition with immobilised ligand | 1 µM | 24% |
| CN(C)c1ncc(F)c(-c2cnn3ncccc23)n1 | LRRK2 G2019S | binding | – | 1 µM | 100% |
| CS(=O)(=O)NCC[C@H](NC(=O)c1cncc2c1cnn2-c1ccc(F)cc1)c1ccnc(S(C)(=O)=O)c1 | LRRK2 | cell-free assay | competition with immobilised ligand | 1 µM | 86% |
| CC1CCCN1c1nccc(-c2cnn3ncccc23)n1 (centres unmarked) | LRRK2 G2019S | binding | – | 1 µM | 100% |
| CCc1ccccc1C(=O)Nc1n[nH]c2c(C)c(F)c(C3C(C#N)=C(C)N(C)C(C)=C3C#N)cc12 | LRRK2 G2019S | cell-free assay | competition with immobilised ligand | 1 µM | 100% |
| CN(CCCC(F)(F)F)c1nccc(-c2cnn3ncccc23)n1 | LRRK2 G2019S | binding | – | 1 µM | 100% |
| O=C(c1ccc(Nc2nccc(-c3cc4ccccc4s3)n2)cc1)N1CCC(N2CCCC2)CC1 | LRRK2 | binding | competition with immobilised ligand | 1 µM | 40% |
| COc1cnc(Nc2cccc(S(N)(=O)=O)c2)nc1N1CCN(c2ccccc2)CC1 | LRRK2 G2019S | binding | competition with immobilised ligand | 1 µM | 95% |
| O=C(Nc1c[nH]nc1C(=O)NC1CCNCC1)c1cc(F)cc(F)c1 | LRRK2 G2019S | binding | competition with immobilised ligand | 1 µM | 93% |
| CNCc1ccccc1-c1csc([C@@H](C)Nc2nc(C)nc3cc(OC)c(OC)cc23)c1 | LRRK2 G2019S | cell-free assay | competition with immobilised ligand | 1 µM | 72% |
| C=CC(=O)N1CCC(C(=O)NCC(=O)N2CCN(c3nc(-c4cnc(N)nc4C(F)F)nc(N4CCOCC4)n3)CC2)CC1 | LRRK2 G2019S | binding | competition with immobilised ligand | 1 µM | 79% |
| Cc1c(C(=O)O)cc(-c2ccc(C3CCNCC3)cc2)c2ccc(-c3ccc(C(F)(F)F)cc3)cc12 | LRRK2 G2019S | binding | competition with immobilised ligand | 1 µM | 100% |
| CN(C)c1nccc(-c2cnc3ncccn23)n1 | LRRK2 | binding | – | 1 µM | 61% |
| CN1CCN(c2ccc(Nc3nccc(-c4cccc([N+](=O)[O-])c4)n3)cc2C(F)(F)F)CC1 | LRRK2 G2019S | binding | – | 10 µM | 49% |
| c1ccc(N2CCN(Cc3nc4ccccc4[nH]3)CC2)nc1 | LRRK2 | binding | competition with immobilised ligand | 1 µM | 99% |
| Cc1cnc(Nc2ccc(C(=O)N3CCC(N4CCCC4)CC3)cc2)nc1-c1cc2ccccc2s1 | LRRK2 | binding | competition with immobilised ligand | 1 µM | 8.3% |
| Nc1ncc2c(n1)-c1c([nH]c3ccc(C#CC4CC4)cc13)CCCC2 | LRRK2 G2019S | binding | competition with immobilised ligand | 1 µM | 83% |
| N[C@H]1CCN(c2nccc(-c3cnn4ncccc34)n2)C1 | LRRK2 G2019S | binding | – | 1 µM | 89% |
| CCC(=N\O)/C(C)=C/c1ccc(F)cc1 | LRRK2 | cell-free assay | competition with immobilised ligand | 1 µM | 90% |
| CCN1CCN(Cc2ccc(C(=O)Nc3ccc(C)c(Oc4ccc5c(c4)CC(=O)N5)c3)cc2C(F)(F)F)CC1 | LRRK2 G2019S | binding | competition with immobilised ligand | 1 µM | 100% |
